According to ChEMBL document CHEMBL1255441, “Pharmacokinetics of cefotaxime and desacetylcefotaxime in infants during extracorporeal membrane oxygenation” (Antimicrob Agents Chemother, 2010):

Legend:
Type in all cases: ADME, organism-based
Set-up in all cases: dose 50 mg/kg, route intravenous
Homo sapiens [1] = assay: Clearance in infant during extracorporeal membrane oxygenation assessed as desacetylcefotaxime at 50 mg/kg, iv dosed 2 to 3 times per day as bolus dose; details: in vivo
How it was run: (§1)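 Infants on ECMO (n=37; PNA 0.67–199 days; 2.0–6.2 kg). Cefotaxime given as an IV bolus (≤3 min) into the extracorporeal line after the oxygenator. Dosing: 50 mg/kg b.i.d. for PNA <1 week, 50 mg/kg t.i.d. for 1–4 weeks, 37.5 mg/kg q.i.d. for >4 weeks. Routine venous circuit samples (EDTA), including post-decannulation up to 24 h. Cefotaxime and desacetyl metabolite measured by LC-MS (LOQ 0.2 mg/liter). One-compartment NONMEM population model.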

[2] = Elimination half life in infant weighing 2 to 6.2 kg weight during extracorporeal membrane oxygenation at 50 mg/kg, iv dosed 2 to 3 times in a day bolus dose; details: human, in vivo, read-out: beta t1/2 (converted); how it was run: as §1
[3] = Clearance in infant weighing 2 to 6.2 kg weight at 50 mg/kg, iv dosed 2 to 3 times per day as bolus dose; details: human, in vivo; how it was run: as §1
Homo sapiens [4] = assay: Volume of distribution in infant during extracorporeal membrane oxygenation assessed as desacetylcefotaxime at 50 mg/kg, iv dosed 2 to 3 times per day as bolus dose; details: in vivo; how it was run: as §1
[5] = Clearance in infant weighing 2 to 6.2 kg weight after extracorporeal membrane oxygenation at 50 mg/kg, iv dosed 2 to 3 times per day as bolus dose measured after 72 hrs; details: human, in vivo; how it was run: as §1
Homo sapiens [6] = assay: Clearance in infant weighing 2 to 6.2 kg weight after extracorporeal membrane oxygenation assessed as desacetylcefotaxime at 50 mg/kg, iv dosed 2 to 3 times per day as bolus dose; details: in vivo; how it was run: as §1
Homo sapiens [7] = assay: Clearance in infant weighing 2 to 6.2 kg weight after extracorporeal membrane oxygenation assessed as desacetylcefotaxime at 50 mg/kg, iv dosed 2 to 3 times per day as bolus dose measured after 72 hrs; details: in vivo; how it was run: as §1
Homo sapiens [8] = assay: Elimination half life in infant weighing 2 to 6.2 kg weight during extracorporeal membrane oxygenation assessed as desacetylcefotaxime at 50 mg/kg, iv dosed 2 to 3 times per day as bolus dose; details: in vivo; how it was run: as §1
Homo sapiens [9] = assay: Clearance in infant weighing 2 to 6.2 kg weight assessed as desacetylcefotaxime at 50 mg/kg, iv dosed 2 to 3 times per day as bolus dose; details: in vivo; how it was run: as §1
[10] = Clearance in infant weighing 2 to 6.2 kg weight during extracorporeal membrane oxygenation at 50 mg/kg, iv dosed 2 to 3 times per day as bolus dose; details: human, in vivo; how it was run: as §1
[11] = Clearance in infant during extracorporeal membrane oxygenation at 50 mg/kg, iv dosed 2 to 3 times per day as bolus dose; details: human, in vivo; how it was run: as §1
[12] = Clearance in infant weighing 2 to 6.2 kg weight after extracorporeal membrane oxygenation at 50 mg/kg, iv dosed 2 to 3 times per day as bolus dose; details: human, in vivo; how it was run: as §1
[13] = Volume of distribution in infant during extracorporeal membrane oxygenation at 50 mg/kg, iv dosed 2 to 3 times per day as bolus dose; details: human, in vivo; how it was run: as §1

CO/N=C(\C(=O)N[C@@H]1C(=O)N2C(C(=O)O)=C(COC(C)=O)CS[C@H]12)c1csc(N)n1 [CEFOTAXIME]
CL (Homo sapiens [1]): 1.46 L/h | half-life [2]: 1.6 h | clearance [3]: 5 mL/min | Vd (Homo sapiens [4]): 11 L | clearance [5]: 6.67 mL/min | CL (Homo sapiens [6]): 0.18 L/h | CL (Homo sapiens [7]): 1.38 L/h | beta t1/2 (Homo sapiens [8]): 0.8 h | CL (Homo sapiens [9]): 1.37 L/h | clearance [10]: 4.33 mL/min | clearance [11]: 6 mL/min | clearance [12]: 3.67 mL/min | Vd [13]: 1.82 L
